The list is not random: actives were taken first. Their share in the collection is about 2.3%.
TRPC6 activator – activates the mouse TRPC6 cation channel; Q61143; HEK293-TRPC6 membrane potential dye fluorescence; hits give high values; B-score at 10 µM; 310,000 compounds, 0.13% hits; AID 2550;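 active means B-score of the integrated fluorescence ratio above library mean plus 3 SD, and starting fluorescence ratio within library mean plus 5 SD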;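 further: higher score means more depolarization so channel activation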
TRPC4 inh – inhibitors of mouse TRPC4 channel. HEK293 TRPC4beta/mu-opioid, DAMGO-evoked Fluo4 calcium flux; hits give low values. B-score at 10 µM. 300,000 compounds, 0.39% hits;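 active means B-score over 3 SD under the library average, no early fluorescence shift, positive overall ratio signal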
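Signal: kinetic Fluo4 fluorescence imaging of calcium influx. Material: stable TRPC4beta/mu-opioid receptor HEK293 cells. Probe or stimulus: DAMGO in two steps, submaximal then maximal.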
TRPC4 act – activators of mouse TRPC4 channel; Q9QUQ5; HEK293 TRPC4beta/mu-opioid, Fluo4 calcium fluorescence; hits give high values; 310,000 compounds, 0.49% hits; B-score at 10 µM; AID 2237;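 active means B-score above 5 SD of library B-scores, and initial fluorescence ratio not above library mean plus 5 SD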;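 further: positive B-score marks a calcium rise read as TRPC4 activation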
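System – HEK293 cells stably co-expressing mouse TRPC4beta and mu-opioid receptor · Signal – Fluo4 calcium-sensitive dye fluorescence, kinetic, 1 Hz baseline · Benchmarks – buffer (low) and maximal DAMGO (high) · Read-out – B score of integrated fluorescence ratio per well · Incubation – dye loading 45 min room temperature, 110 s kinetic read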
TRPC4 PAM – allosteric potentiators of mouse TRPC4 channel. Q9QUQ5. HEK293 TRPC4beta/mu-opioid, DAMGO EC20, Fluo-4 Ca2+ flux; hits give high values. B-score at 10 µM. 310,000 compounds, 0.42% hits;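 active means B-score of calcium response area above 5 SD of library B-scores, with initial fluorescence ratio within 5 SD of library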
TRPC6 inhibitor – blocks the mouse TRPC6 cation channel. HEK293-TRPC6, membrane potential dye, ACh-evoked depolarization; hits give low values. 310,000 compounds, 1.1% hits. Q61143. B-score at 10 µM;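 active means B-score under library mean minus 3 SD, initial fluorescence not abnormally high, positive integrated signal ratio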;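 further: B-score derived from integrated fluorescence ratio over the kinetic read; more negative B-score means stronger inhibition of depolarization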
A number is an active result.

Screening CCCC1Cc2nc(N3CCCCC3)c(C#N)cc2CO1 (stereo not drawn) returned TRPC6 activator inactive, TRPC4 inh inactive, TRPC4 act inactive, TRPC4 PAM 10 and TRPC6 inhibitor inactive.
Screening Cc1c(Cl)cccc1N=C(N)N=C(N)N returned TRPC6 activator inactive, TRPC4 inh inactive, TRPC4 act 51, TRPC4 PAM inactive and TRPC6 inhibitor inactive.
`Cc1cc(Cl)c(OCCn2ccnc2)c(Br)c1` gave TRPC6 activator inactive, TRPC4 inh inactive, TRPC4 act inactive, TRPC4 PAM inactive and TRPC6 inhibitor inactive.
Screening COc1ccc(O)c(CN2CCCC(N3CCN(c4ccccc4OC)CC3)C2)c1 (stereo not drawn) returned TRPC6 activator inactive, TRPC4 inh inactive, TRPC4 act 43, TRPC4 PAM inactive and TRPC6 inhibitor inactive.
CCCCn1c(N)c(N(CCOC)C(=O)c2ccc(-c3ccccc3)cc2)c(=O)[nH]c1=O was read as TRPC6 activator inactive, TRPC4 inh inactive, TRPC4 act inactive, TRPC4 PAM inactive and TRPC6 inhibitor inactive.
Cc1ccc(Cn2nnc3c(=O)[nH]c(C4CCN(S(=O)(=O)c5ccccc5F)CC4)nc32)cc1 was read as TRPC6 activator inactive, TRPC4 inh inactive, TRPC4 act inactive, TRPC4 PAM inactive and TRPC6 inhibitor inactive.
CC(=O)C1=C(c2ccccc2)NC(=S)NC1c1cc(Cl)c(OC(C)C)c(Cl)c1 (stereo not drawn) was read as TRPC6 activator inactive, TRPC4 inh inactive, TRPC4 act inactive, TRPC4 PAM 12 and TRPC6 inhibitor inactive.
Screening CCOc1ccc(NC(=O)CC2C(=O)N(CC)C(=S)N2CCN2CCOCC2)cc1 (stereo not drawn) returned TRPC6 activator inactive, TRPC4 inh inactive, TRPC4 act inactive, TRPC4 PAM inactive and TRPC6 inhibitor inactive.
`CSCc1c(C(=O)NCCc2ccccn2)oc2ccccc12` gave TRPC6 activator inactive, TRPC4 inh inactive, TRPC4 act inactive, TRPC4 PAM 12 and TRPC6 inhibitor inactive.
`Cc1cc(NC(=O)C(C)Oc2ccccc2)no1` (stereo not drawn) gave TRPC6 activator inactive, TRPC4 inh inactive, TRPC4 act inactive, TRPC4 PAM inactive and TRPC6 inhibitor inactive.
`COc1ccc(Cl)cc1C(=O)Nc1cccnc1Cl` gave TRPC6 activator inactive, TRPC4 inh inactive, TRPC4 act inactive, TRPC4 PAM inactive and TRPC6 inhibitor inactive.
For COc1cc(OC)cc(C(=O)NCCCN2CCN(CCCNC(=O)c3cc(OC)cc(OC)c3)CC2)c1 the results were TRPC6 activator inactive, TRPC4 inh inactive, TRPC4 act 119, TRPC4 PAM inactive and TRPC6 inhibitor inactive.
For COc1ccc(CCC(=O)Nc2ccc(S(=O)(=O)Nc3nccc(C)n3)cc2)cc1 the results were TRPC6 activator inactive, TRPC4 inh inactive, TRPC4 act inactive, TRPC4 PAM inactive and TRPC6 inhibitor inactive.
`COCCn1c(SCC(=O)Nc2ccccc2OC)nc2c([nH]c3ccccc32)c1=O` gave TRPC6 activator inactive, TRPC4 inh -7, TRPC4 act inactive, TRPC4 PAM inactive and TRPC6 inhibitor inactive.
`Cc1cccc2sc(N(CCN(C)C)C(=O)c3cc(Cl)sc3Cl)nc12` gave TRPC6 activator inactive, TRPC4 inh inactive, TRPC4 act inactive, TRPC4 PAM 12 and TRPC6 inhibitor inactive.
CCc1cc2c(SCC(=O)N(C)C3CCS(=O)(=O)C3)ncnc2s1 (stereo not drawn) was read as TRPC6 activator inactive, TRPC4 inh inactive, TRPC4 act inactive, TRPC4 PAM 28 and TRPC6 inhibitor inactive.
O=C(NC1CCCCC1)C(c1ccccc1)N(Cc1ccco1)C(=O)c1csnn1 (stereo not drawn) was read as TRPC6 activator inactive, TRPC4 inh inactive, TRPC4 act inactive, TRPC4 PAM inactive and TRPC6 inhibitor inactive.
`O=C1CCC(CCC(=O)N2CCCC(C(=O)c3cccc(C(F)(F)F)c3)C2)=NN1` (stereo not drawn) gave TRPC6 activator inactive, TRPC4 inh inactive, TRPC4 act inactive, TRPC4 PAM inactive and TRPC6 inhibitor inactive.
`CC(C)Cc1cc(C(=O)Nc2cc(C(F)(F)F)ccc2Cl)no1` gave TRPC6 activator inactive, TRPC4 inh inactive, TRPC4 act inactive, TRPC4 PAM 10 and TRPC6 inhibitor inactive.
Screening CCOc1ccc(C(C)=O)cc1COc1cccnc1[N+](=O)[O-] returned TRPC6 activator inactive, TRPC4 inh inactive, TRPC4 act inactive, TRPC4 PAM inactive and TRPC6 inhibitor inactive.
